{
  "source": "ChEMBL document CHEMBL4393654",
  "about": "“Discovery and Early Clinical Development of an Inhibitor of 5-Lipoxygenase Activating Protein (AZD5718) for Treatment of Coronary Artery Disease” (J Med Chem, 2019)",
  "key": {"[1]": {"experiment": "Octanol-phosphate buffer partition co-efficient, log D of the compound at pH 7.4 after 2 hrs by LC-MS/MS-based shake flask method", "type": "physicochemical", "summary_of_the_method": "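Distribution between octanol and water at pH 7.4.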"}, "[2]": {"experiment": "Aqueous solubility of the compound in pH 7.4 phosphate buffer measured after 24 hrs by LC-MS/MS-based shake flask method", "type": "physicochemical"}, "[3]": {"target": "T1, Arachidonate 5-lipoxygenase-activating protein (Homo sapiens) (UniProt P20292)", "T1 sequence (whole entry)": "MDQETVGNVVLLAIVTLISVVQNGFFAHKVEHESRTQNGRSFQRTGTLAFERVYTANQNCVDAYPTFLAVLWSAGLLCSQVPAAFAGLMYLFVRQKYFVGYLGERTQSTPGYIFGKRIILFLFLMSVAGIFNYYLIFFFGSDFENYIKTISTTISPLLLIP", "experiment": "Inhibition of FLAP in human whole blood assessed as reduction in calcium ionophore-stimulated LTB4 production preincubated for 4 hrs followed by calcium ionophore stimulation and measured after 20 mins by EIA", "type": "tissue-based", "summary_of_the_method": "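Fresh human whole blood was incubated with compound for 4 h, then stimulated with calcium ionophore, and LTB4 production was measured as the 5-LO pathway read-out. IC50 was also converted to a free value: IC50 × (Fu/100), where Fu = 100 − human plasma protein binding (%).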"}, "[4]": {"experiment": "Intrinsic clearance in human hepatocytes assessed per million cells at 1 uM measured after 2 to 60 mins by LC-MS/MS analysis", "type": "ADME, cell-based, Hepatocyte", "settings": "read-out: CLH"}, "[5]": {"experiment": "Intrinsic clearance in rat hepatocytes assessed per million cells at 1 uM measured after 2 to 60 mins by LC-MS/MS analysis", "type": "ADME, cell-based, Hepatocyte", "settings": "read-out: CLH", "summary_of_the_method": "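Rat hepatocyte incubation of the compound; intrinsic clearance measured after incubation.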"}, "[6]": {"experiment": "Passive apparent permeability across apical to basolateral side in human Caco2 cells at pH 6.5", "type": "ADME, cell-based", "settings": "Caco-2, pH 6.5", "summary_of_the_method": "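Passive permeability across Caco-2 monolayers, measured in the A to B direction at pH 6.5.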"}, "[7]": {"experiment": "Mutagenicity in Salmonella typhimurium TA98 in presence of rat S9 fraction by Ames test", "type": "toxicity, subcellular", "settings": "salmonella enterica subsp. enterica serovar typhimurium", "summary_of_the_method": "(§1)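 Ames bacterial mutagenicity test in S. typhimurium TA98 and TA100. Run with and without metabolic activation by rat S9 fraction.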"}, "[8]": {"experiment": "Mutagenicity in Salmonella typhimurium TA98 in absence of rat S9 fraction by Ames test", "type": "toxicity", "settings": "salmonella enterica subsp. enterica serovar typhimurium", "summary_of_the_method": "as §1"}, "[9]": {"experiment": "Mutagenicity in Salmonella typhimurium TA100 in presence of rat S9 fraction by Ames test", "type": "toxicity, subcellular", "settings": "salmonella enterica subsp. enterica serovar typhimurium", "summary_of_the_method": "as §1"}, "[10]": {"experiment": "Mutagenicity in Salmonella typhimurium TA100 in absence of rat S9 fraction by Ames test", "type": "toxicity", "settings": "salmonella enterica subsp. enterica serovar typhimurium", "summary_of_the_method": "as §1"}, "[11]": {"target": "T2, Arachidonate 5-lipoxygenase-activating protein (Homo sapiens, UniProt P20292)", "T2 sequence (P20292 whole entry)": "T1 sequence (whole entry)", "experiment": "Inhibition of [3H]MK0591 binding to human FLAP expressed in […] cell membranes measured after 60 to 80 mins by microbeta scintillation counting method"}},
  "data": [
    {"smiles": "CCn1ncc(NC(=O)[C@@H]2CCCC[C@H]2C(=O)c2ccc(-c3cc(C)n[nH]3)cc2)c1C(N)=O", "values": [
      {"measurement": "logD at 2 h", "setting": "[1]", "value": 2.9},
      {"measurement": "solubility thermodynamic at 24 h", "setting": "[2]", "value": 329, "unit": "µM"},
      {"measurement": "fIC50", "setting": "[3]", "value": 16, "unit": "nM"},
      {"measurement": "hepatocyte CLint at 1 µM", "setting": "[4]", "value": 4.9, "unit": "µL/min/1e6 cells"},
      {"measurement": "hepatocyte CLint at 1 µM", "setting": "[5]", "value": 8.6, "unit": "µL/min/1e6 cells"},
      {"measurement": "Papp A→B", "setting": "[6]", "value": 9.2, "unit": "×10⁻⁶ cm/s"},
      {"measurement": "Activity", "setting": "[7]", "value": "Toxic"},
      {"measurement": "Activity", "setting": "[8]", "value": "Toxic"},
      {"measurement": "Activity", "setting": "[9]", "value": "Toxic"},
      {"measurement": "Activity", "setting": "[10]", "value": "Toxic"}
    ]},
    {"smiles": "Cc1cc(-c2ccc(C(=O)[C@@H]3CCCC[C@H]3C(=O)Nc3cnn(C)c3C(N)=O)cc2)[nH]n1", "values": [
      {"measurement": "logD at 2 h", "setting": "[1]", "value": 2.6},
      {"measurement": "solubility thermodynamic at 24 h", "setting": "[2]", "value": 475, "unit": "µM"},
      {"measurement": "fIC50", "setting": "[3]", "value": 13, "unit": "nM"},
      {"measurement": "hepatocyte CLint at 1 µM", "setting": "[4]", "value": 3, "unit": "µL/min/1e6 cells"},
      {"measurement": "hepatocyte CLint at 1 µM", "setting": "[5]", "value": 6.5, "unit": "µL/min/1e6 cells"},
      {"measurement": "Papp A→B", "setting": "[6]", "value": 2.6, "unit": "×10⁻⁶ cm/s"},
      {"measurement": "Activity", "setting": "[7]", "value": "Toxic"},
      {"measurement": "Activity", "setting": "[8]", "value": "Toxic"},
      {"measurement": "Activity", "setting": "[9]", "value": "Toxic"},
      {"measurement": "Activity", "setting": "[10]", "value": "Toxic"}
    ]},
    {"smiles": "Cc1cc(-c2ccc(C(=O)[C@@H]3CCCC[C@H]3C(=O)Nc3cn(C)nc3C)cc2)n[nH]1", "values": [
      {"measurement": "logD at 2 h", "setting": "[1]", "value": 3.1},
      {"measurement": "solubility thermodynamic at 24 h", "setting": "[2]", "value": 225, "unit": "µM"},
      {"measurement": "IC50", "setting": "[11]", "value": 59, "unit": "nM"},
      {"measurement": "fIC50", "setting": "[3]", "value": 7.4, "unit": "nM"},
      {"measurement": "hepatocyte CLint at 1 µM", "setting": "[4]", "value": 4, "unit": "µL/min/1e6 cells"},
      {"measurement": "hepatocyte CLint at 1 µM", "setting": "[5]", "value": 12.8, "unit": "µL/min/1e6 cells"},
      {"measurement": "Papp A→B", "setting": "[6]", "value": 20.5, "unit": "×10⁻⁶ cm/s"},
      {"measurement": "Activity", "setting": "[7]", "value": "Non-Toxic"},
      {"measurement": "Activity", "setting": "[8]", "value": "Non-Toxic"},
      {"measurement": "Activity", "setting": "[9]", "value": "Non-Toxic"},
      {"measurement": "Activity", "setting": "[10]", "value": "Non-Toxic"}
    ]},
    {"smiles": "Cc1cc(-c2ccc(C(=O)[C@@H]3CCCC[C@H]3C(=O)Nc3cn(C)nc3C(N)=O)cc2)[nH]n1", "values": [
      {"measurement": "fIC50", "setting": "[3]", "value": 22, "unit": "nM"}
    ]},
    {"smiles": "Cc1cc(-c2ccc(C(=O)[C@@H]3CCCC[C@H]3C(=O)Nc3c(C)nn(C)c3C(N)=O)cc2)n[nH]1", "values": [
      {"measurement": "logD at 2 h", "setting": "[1]", "value": 2.6},
      {"measurement": "solubility thermodynamic at 24 h", "setting": "[2]", "value": 399, "unit": "µM"},
      {"measurement": "IC50", "setting": "[11]", "value": 101, "unit": "nM"},
      {"measurement": "fIC50", "setting": "[3]", "value": 8, "unit": "nM"},
      {"measurement": "hepatocyte CLint at 1 µM", "setting": "[4]", "value": "< 1", "unit": "µL/min/1e6 cells"},
      {"measurement": "hepatocyte CLint at 1 µM", "setting": "[5]", "value": 5.7, "unit": "µL/min/1e6 cells"},
      {"measurement": "Papp A→B", "setting": "[6]", "value": 1.4, "unit": "×10⁻⁶ cm/s"},
      {"measurement": "Activity", "setting": "[7]", "value": "Toxic"},
      {"measurement": "Activity", "setting": "[8]", "value": "Toxic"},
      {"measurement": "Activity", "setting": "[9]", "value": "Toxic"},
      {"measurement": "Activity", "setting": "[10]", "value": "Toxic"}
    ]},
    {"smiles": "Cc1cc(-c2ccc(C(=O)[C@@H]3CCCC[C@H]3C(=O)Nc3cnn(C)c3C(=O)O)cc2)[nH]n1", "values": [
      {"measurement": "logD at 2 h", "setting": "[1]", "value": 0.2},
      {"measurement": "solubility thermodynamic at 24 h", "setting": "[2]", "value": 599, "unit": "µM"},
      {"measurement": "IC50", "setting": "[11]", "value": 17, "unit": "nM"},
      {"measurement": "fIC50", "setting": "[3]", "value": 570, "unit": "nM"},
      {"measurement": "hepatocyte CLint at 1 µM", "setting": "[4]", "value": 3.2, "unit": "µL/min/1e6 cells"},
      {"measurement": "Papp A→B", "setting": "[6]", "value": 0.21, "unit": "×10⁻⁶ cm/s"}
    ]},
    {"smiles": "Cc1cc(-c2ccc(C(=O)[C@@H]3CCCC[C@H]3C(=O)Nc3cnn(CC(N)=O)c3)cc2)[nH]n1", "values": [
      {"measurement": "logD at 2 h", "setting": "[1]", "value": 2.1},
      {"measurement": "solubility thermodynamic at 24 h", "setting": "[2]", "value": 496, "unit": "µM"},
      {"measurement": "IC50", "setting": "[11]", "value": 241, "unit": "nM"},
      {"measurement": "fIC50", "setting": "[3]", "value": 487, "unit": "nM"}
    ]}
  ]
}
